Activity calls are given as the source filed them. No cut-off for these calls is given here.

The test system of data set [1] is Brain. Put plainly: Drug uptake in iv dosed ICR mouse brain. It is filed as ADME, organism-based. To be noted: in vivo.
The nature of data set [2]: Displacement of [125I]TZDM from amyloid beta (1 to 40) fibrils. On the technique in general: Loss of bound radioactivity is the signal in a displacement assay; it reports binding, not function.
Data set [3] can be described thus: n-Octanol-PBS buffer partition coefficient, log D of the compound at 370 kBq after 3 mins at pH 7.4. It is filed as physicochemical. The method in brief: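 For log D, tubes containing n-octanol and PBS were vortexed 3 min at room temperature and centrifuged 5 min at 3000 rpm. Weighed samples of the octanol (100 μL) and buffer (500 μL) layers were counted. Log D is the log of the ratio of counts per gram, octanol to PBS.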

The test system of data set [4] is Brain. As to the kind of experiment: Drug uptake in ddY mouse brain at 370 kBq/100 ul, iv assessed per organ at 60 mins by gamma-counting analysis. It is filed as ADME, organism-based. To be noted: in vivo, 1 h.
The nature of data set [5]: Displacement of [125I]IMPY from amyloid beta (1 to 42) fibrils after 2 hrs by gamma-counting analysis. The essentials:
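Competition binding with aggregated Aβ1-42 fibrils (60 nM final) and [125I]IMPY. Inhibitors were tested at 10⁻⁵–10⁻¹⁰ M (in ethanol) in 0.2 M PBS, pH 7.4, 1 mL, for 2 h at 37 °C with shaking. Nonspecific binding was defined with 1 μM IMPY. Bound ligand was collected by GF/B filtration and γ-counted. Ki was derived from IC50 via Cheng–Prusoff.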

The test system of data set [6] is Brain. Put plainly: Drug uptake in ddY mouse brain at 370 kBq/100 ul, iv assessed per organ at 2 mins by gamma-counting analysis. It is filed as ADME, organism-based. To be noted: in vivo.
The subject of data set [7] is Brain. As to the kind of experiment: Ratio of drug uptake in brain at 2 mins to drug uptake in brain at 60 mins in ddY mouse at 370 kBq/100 ul, iv. It is filed as ADME, organism-based. To be noted: in vivo. The essentials:
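Tail-vein injection of 370 kBq/100 μL (saline, 5% EtOH) into male ddY mice (5 weeks, 20−22 g, n = 5). Brain excised at 2 and 60 min, weighed and γ-counted against diluted injectate. Uptake is %ID/g, and the ratio is brain at 2 min divided by brain at 60 min.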

The species named for data set [8] is Mus musculus. Put plainly: Binding affinity to amyloid beta plaques in transgenic C57BL6 mouse brain expressing APP Swedish mutant/PSEN1 at 370 kBq/100 ul after 1 hr by autoradiographic analysis. It is filed as tissue-based. To be noted: tested as the 18F-labelled form. The essentials: (§1)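 In vitro autoradiography on paraffin sections. Mouse: Tg C57BL6 APPswe/PSEN1 and wild-type, both 12 months old. Human: AD (person) and normal (person). Sections were deparaffinized through xylene and graded ethanol, held in PBS (0.2 M, pH 7.4) for 30 min, then incubated with tracer (370 kBq/100 μL) for 1 h at room temperature. Washes were 50% ethanol then water. Plates were exposed overnight. Plaques were confirmed by thioflavin-S or monoclonal Aβ1-42 antibody immunostaining.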

In data set [9] the test system is Mus musculus. Put plainly: Binding affinity to amyloid beta plaque in transgenic C57BL6 mouse cortex expressing APP Swedish mutant at 40.7 MBq, iv after 30 mins by thioflavinS-staining method. It is filed as functional, organism-based. Details: dose or concentration left out as unconfirmed. To be noted: tested as the 18F-labelled form. The method in brief:
(§2)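 Ex vivo: Tg2576 (C57BL6, APPsw) mice, 18 months old, and age-matched wild-type mice. Each received 40.7 MBq of tracer in 100 μL saline with 5% EtOH iv via the femoral vein and was decapitated 30 min later. Brains were frozen in dry ice and cut into 20 μm sections. Sections were exposed to an imaging plate for 8 h, then the same sections were stained with thioflavin-S.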

Data set [10] is filed under the species Mus musculus. Put plainly: Binding affinity to amyloid beta plaques in transgenic C57BL6 mouse brain expressing APP Swedish mutant/PSEN1 at 370 kBq/100 ul after 1 hr by thioflavinS-staining method. It is filed as tissue-based. To be noted: tested as the 18F-labelled form. The method in brief: as §1
For data set [11], the target named is Amyloid-beta precursor protein (Homo sapiens) (UniProt P05067). As to the kind of experiment: Binding affinity to amyloid beta plaques in […] brain at 370 kBq/100 ul after 1 hr by autoradiographic analysis. To be noted: tested as the 18F-labelled form. The method in brief: as §1
Sequence of Amyloid-beta precursor protein (Homo sapiens) (P05067 whole entry): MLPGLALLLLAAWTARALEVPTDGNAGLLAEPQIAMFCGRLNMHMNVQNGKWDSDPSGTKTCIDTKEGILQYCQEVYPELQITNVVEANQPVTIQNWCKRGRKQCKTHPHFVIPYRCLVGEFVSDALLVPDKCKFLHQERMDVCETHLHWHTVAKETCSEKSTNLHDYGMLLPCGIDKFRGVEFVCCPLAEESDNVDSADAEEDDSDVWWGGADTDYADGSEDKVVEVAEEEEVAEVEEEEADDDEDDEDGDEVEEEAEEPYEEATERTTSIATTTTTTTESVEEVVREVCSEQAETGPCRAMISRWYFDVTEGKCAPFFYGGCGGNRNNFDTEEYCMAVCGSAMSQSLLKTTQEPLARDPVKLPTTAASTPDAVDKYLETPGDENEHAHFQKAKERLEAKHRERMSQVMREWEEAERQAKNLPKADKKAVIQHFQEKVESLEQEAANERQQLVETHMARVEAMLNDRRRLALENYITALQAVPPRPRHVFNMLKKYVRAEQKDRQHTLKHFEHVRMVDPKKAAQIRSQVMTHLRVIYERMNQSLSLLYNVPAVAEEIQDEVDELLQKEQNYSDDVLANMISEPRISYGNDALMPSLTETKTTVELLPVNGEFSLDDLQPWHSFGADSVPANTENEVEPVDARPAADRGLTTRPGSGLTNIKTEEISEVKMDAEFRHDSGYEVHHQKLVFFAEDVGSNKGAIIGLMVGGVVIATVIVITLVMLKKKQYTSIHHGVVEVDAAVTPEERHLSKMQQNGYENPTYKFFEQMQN
Data set [12] shares this target. Put plainly: Binding affinity to amyloid beta plaques in […] brain at 370 kBq/100 ul after 1 hr by immunohistochemical staining method. To be noted: tested as the 18F-labelled form. The method in brief: as §1
Data set [13] relates to Mus musculus. Put plainly: Binding affinity to amyloid beta plaque in transgenic C57BL6 mouse hippocampus expressing APP Swedish mutant/PSEN1 at 40.7 MBq, iv after 30 mins by autoradiographic analysis. Type of data set: functional, organism-based. To be noted: 40.7 M, tested as the 18F-labelled form.
Data set [14] concerns Mus musculus. Put plainly: Binding affinity to amyloid beta plaque in transgenic C57BL6 mouse hippocampus expressing APP Swedish mutant at 40.7 MBq, iv after 30 mins by thioflavinS-staining method. Type of data set: functional, organism-based. Details: dose or concentration left out as unconfirmed. To be noted: tested as the 18F-labelled form. The essentials:
as §2

In data set [15] the test system is Mus musculus. Put plainly: Binding affinity to amyloid beta plaque in transgenic C57BL6 mouse cortex expressing APP Swedish mutant/PSEN1 at 40.7 MBq, iv after 30 mins by autoradiographic analysis. It is filed as functional, organism-based. To be noted: 40.7 M, tested as the 18F-labelled form.
In data set [16] the test system is Brain. Put plainly: Drug uptake in ddY mouse brain at 370 kBq/100 ul, iv at 60 mins by gamma-counting analysis. It is filed as ADME, organism-based. To be noted: in vivo, 1 h. The method in brief: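 Normal male ddY mice (5 weeks, 20−22 g, n = 5) received 370 kBq of tracer in 100 μL saline with 5% EtOH via tail vein. Mice were sacrificed at set times after injection, and organs were excised, weighed and γ-counted against diluted injectate aliquots. Values are %ID per gram, except stomach and intestine as %ID per organ, given as mean ± SD of 5 mice.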

For orientation: Ki means the equilibrium dissociation constant of an inhibitor or competing ligand from its target. `CN(C)c1ccc(-c2cc3ccc([125I])cc3o2)cc1`: in the data set with Brain [1], the Drug uptake is given as less than 1.5 %ID. The compound further registered a Ki in data set [2] of 0.4 nM.

The logD is the decadic logarithm of the distribution of all forms, ionised or not, between an organic phase and buffer at a given pH. Turning to `CN(C)c1ccc(-c2nc3ccc([125I])cc3o2)cc1`, the logD at 0.05 h in [3] worked out at 2.09. For the same compound, the Ki in data set [2] and in data set [5] was 0.8 nM in each case. Also, the results for the Drug uptake with Brain [4] and with Brain [6] were 1.26 %ID and 1.43 %ID, respectively. The Ratio with Brain [7] is on record as 1.13.

As to `CN(C)c1ccc(-c2cc3cc(OCCOCCOCC[18F])ccc3o2)cc1`, the logD at 0.05 h in data set [3] came to 2.94. This compound showed a Ki in [5] of 2 nM. For the same compound, the Ratio in the data set on Brain [7] is 1.03.

Take `CN(C)c1ccc(-c2cc3cc([125I])ccc3o2)cc1`: the Drug uptake in the data set with Brain [1] is on record as less than 1.5 %ID. In data set [2], this compound displayed a Ki of 0.4 nM.

Consider `CNc1ccc(-c2nc3cc(OCCOCCOCCF)ccc3o2)cc1`, for which the result (in the data set filed under Mus musculus [8]; in the data set on Mus musculus [9]; in the data set listed under Mus musculus [10]; in [11]; in [12]; with Mus musculus [13]) was Active. The result in the data set with Mus musculus [14] and in the data set with Mus musculus [15] was Active. This compound also showed a Ki in data set [5] of 9.3 nM.

`CN(C)c1ccc(-c2nc3cc(OCCOCCOCCF)ccc3o2)cc1`: the outcome (in the data set filed under Mus musculus [8]; with Mus musculus [9]; in the data set listed under Mus musculus [10]; in data set [11]; in [12]; in the data set on Mus musculus [13]) was Active. Also, the outcome in the data set with Mus musculus [14] and in the data set on Mus musculus [15] was Active. Moreover, in data set [5], the Ki is 3.9 nM.

`CN(C)c1ccc(-c2cc3cc(OCCOCCOCC[18F])ccc3o2)cn1` came in with a logD at 0.05 h in [3] of 2.32. Also, the Ki in data set [5] is 1 nM. Further, in the data set with Brain [7], the Ratio stood at 2.11.

`CNc1ccc(-c2cc3cc(OCCOCCOCC[18F])ccc3o2)cn1` had a logD at 0.05 h in [3] of 3.11. Further, the affinity in data set [5], expressed as Ki, was 2.4 nM. Besides, in the data set with Brain [7], the Ratio was 2.34.

`CNc1ccc(-c2cc3cc(OCCOCCOCC[18F])ccc3o2)cc1` showed a log distribution coefficient (logD) at 0.05 h in data set [3] of 3.73. In data set [5], this compound returned a Ki of 3.9 nM. The Ratio in the data set with Brain [7] was 2.11.

As for `CNc1ccc(/C=C/c2ccc(OCCOCCOCC[18F])nc2)cc1` [FLORBETAPIR F 18], in the data set with Brain [16], the Drug uptake is recorded as 1.88 % ID/g. In [5], this compound showed a Ki of 2.87 nM. The Ratio in the data set on Brain [7] is reported as 3.9.

On to `Oc1ccc(-c2cc3cc([125I])ccc3o2)cc1`, for which, in the data set on Brain [1], the Drug uptake is on record as less than 1.5 %ID. This compound registered a Ki in data set [2] of 0.4 nM.

For the compound `CNc1ccc(-c2cc3cc([125I])ccc3o2)cc1`, the Drug uptake with Brain [1] was less than 1.5 %ID. The compound also registered a Ki in data set [2] of 0.4 nM.
